Experimental data as given in publication PMC3082393 (Journal of medicinal chemistry, 2011).

system: CDK7; assay: not given; details: ref Our previous study; cited from earlier work

SMILES	Direct inhibitory effect on CDK7
O=Cc1cn(Cc2ccc(Cl)cc2)c2ccccc12 [Oncrasin-1, 1-[(4-chlorophenyl)methyl]-1H-indole-3-carboxaldehyde]	moderate

system: T29 and T29Kt1 cells; assay: Levels of compound 34 in cells after treatment; type: cell-based; details: 10 μM, all time points up to 5 h after treatment, normalized with protein amount
Procedure, shortened: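 T29 and T29Kt1 cells at 80–90% confluence were given 10 μM test compound and collected by trypsin at time points up to 5 h. After a PBS wash, cells were lysed (M-PER) and homogenised, and supernatant protein was measured by BCA. Supernatant was deproteinised with 2 volumes of acetonitrile, spun at 4°C and concentrated under nitrogen. Drug was quantified by C18 HPLC (acetonitrile/water gradient, 230 nm) against an indole-methanol internal standard, then normalised to protein.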

SMILES	Level of compound in T29 cells relative to T29Kt1 cells
OCc1cn(Cc2cccc(Cl)c2)c2ccccc12 [Compound 34, 1-[(3-chlorophenyl)methyl]-1H-indole-3-methanol]	twice

system: phosphorylation of the CTD of RNA polymerase II; assay: not given; details: cited from earlier work

SMILES	CTD phosphorylation in sensitive cancer cell lines
O=Cc1cn(Cc2ccc(Cl)cc2)c2ccccc12 [Oncrasin-1, 1-[(4-chlorophenyl)methyl]-1H-indole-3-carboxaldehyde]	suppressed phosphorylation

system: CDK9; assay: not given; details: ref Our previous study; cited from earlier work

SMILES	Direct inhibitory effect on CDK9
O=Cc1cn(Cc2ccc(Cl)cc2)c2ccccc12 [Oncrasin-1, 1-[(4-chlorophenyl)methyl]-1H-indole-3-carboxaldehyde]	moderate

system: cancer cells that were highly susceptible to oncrasin-1; assay: not given; details: cancer cells highly susceptible to oncrasin-1; cited from earlier work

SMILES	Antitumor activity
OCc1c[nH]c2ccccc12 [indole-3-carbinol]	did not have observable antitumor activity

system: H460 and T29Kt1 cells; assay: Structure-activity statements from the cell viability assay; design: species or system human; details: based on IC50 values of Table 1

SMILES	Antitumor activity (structure-activity statement in words)
OCc1cn(Cc2ccc(Cl)cc2)c2ccc(F)cc12 [Compound 51, 1-[(4-chlorophenyl)methyl]-5-fluoro-1H-indole-3-methanol]	best potency
O=Cc1cn(CCCOc2ccc(Cl)cc2)c2ccccc12 [Compound 15]	retained its activity and selectivity
Brc1cccc(Cn2cc(Cc3cn(Cc4cccc(Br)c4)c4ccccc34)c3ccccc32)c1 [Compound 69, bis[1-[(3-bromophenyl)methyl]-1H-indole-3-]methane]	complete loss of antitumor activity
CC(O)c1cn(Cc2ccc(Cl)cc2)c2ccccc12 (stereo not shown) [Compound 58, 1-[1-[(4-chlorophenyl)methyl]-1H-indole-3-] ethanol]	dramatic reduction or complete loss of activity
OCCCc1cn(Cc2ccccc2)c2ccccc12 [Compound 57]	dramatic reduction or complete loss of activity
OCCc1cn(Cc2ccc(Cl)cc2)c2ccccc12 [Compound 56, 2-[1-[(4-chlorophenyl)methyl]-1H-indole-3-]ethanol]	dramatic reduction or complete loss of activity
Clc1cccc(Cn2cc(Cc3cn(Cc4cccc(Cl)c4)c4ccccc34)c3ccccc32)c1 [Compound 68, bis[1-[(3-chlorophenyl)methyl]-1H-indole-3-]methane]	complete loss of antitumor activity
CC(C)Cn1cc(C=O)c2ccccc21 [Compound 22]	complete or partial loss of activity
CC(=O)OCc1cn(Cc2ccc(Cl)cc2)c2ccccc12 [Compound 60, 1-[(4-chlorophenyl)methyl]-1H-indole-3-methyl acetate]	equipotent to compound 35
O=C(O)c1cn(Cc2ccc(Cl)cc2)c2ccccc12 [Compound 63, 1-[(4-chlorophenyl)methyl]-1H-indole-3-carboxylic acid]	dramatic reduction or complete loss of activity
Cc1ccc(Cn2cc(CO)c3cc(F)ccc32)cc1 [Compound 55, 1-[(4-methylphenyl)methyl]-5-fluoro-1H-indole-3-methanol]	best potency
Cc1cn(Cc2ccc(Cl)cc2)c2ccccc12 [Compound 66, 1-[(4-chlorophenyl)methyl]-1H-indole-3-methane]	dramatic reduction or complete loss of activity
O=C(O)c1cn(Cc2ccccc2)c2ccccc12 [Compound 62]	dramatic reduction or complete loss of activity
COCc1cn(Cc2ccc(Cl)cc2)c2ccccc12 [Compound 59, 1-[(4-chlorophenyl)methyl]-1H-indole-3-methoxymethane]	dramatic loss of activity
